KDM4C inh = KDM4C (human) demethylase inhibition | Q9H3R0 | AID 720574 | 96,000 compounds, 0.15% hits | GST-KDM4C 2-372, H3K9me3 peptide, LANCE TR-FRET | inhibition, % at 12.5 µM;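 active = mean replicate inhibition above about 25%, with at least 55% of replicates also reaching it, limit read from the data, passing the limit was not always enough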
Target sequence (Q9H3R0 2-372 limits assumed): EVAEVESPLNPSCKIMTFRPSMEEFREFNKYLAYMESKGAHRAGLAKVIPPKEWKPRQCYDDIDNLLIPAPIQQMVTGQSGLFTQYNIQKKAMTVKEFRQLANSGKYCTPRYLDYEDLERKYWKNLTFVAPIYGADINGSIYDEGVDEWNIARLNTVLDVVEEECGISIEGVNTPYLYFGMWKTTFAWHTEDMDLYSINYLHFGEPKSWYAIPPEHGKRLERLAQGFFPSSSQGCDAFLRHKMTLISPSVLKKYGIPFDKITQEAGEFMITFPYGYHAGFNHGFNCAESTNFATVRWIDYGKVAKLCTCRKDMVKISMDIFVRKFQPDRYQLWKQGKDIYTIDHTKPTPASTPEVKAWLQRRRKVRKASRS
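System: N-terminal GST-fused human GASC-1 (KDM4C) fragment, residues 2-372 / Amount: 10 nM GST-KDM4C in enzyme reaction / Also added: H3K9me3 peptide with Fe(II)/2OG / Times: 30 min demethylation and 1 h detection at room temperature / Signal: LANCE TR-FRET / Read-out basis: Fall in 671/618 emission ratio as inhibition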
T cruzi growth = T. cruzi proliferation inhibition | T. cruzi beta-gal in NIH3T3, GalScreen luminescence, 90 h | inhibition, % at 8.34 µM | 77,000 compounds, 5.9% hits;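 active = mean inhibition above about 93%, with at least 55% of replicates each passing it, limit read from the data, passing the limit was not always enough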
IDH1 mut inh = IDH1 R132H (human) inhibition. 70,000 compounds, 0.18% hits. IDH1 R132H reductase, diaphorase/resazurin fluorescence, 60 min. AID 624101. O75874. inhibition, % at 10 µM; in the data active = inhibition above about 34%;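 note: 0% = DMSO and 100% = no enzyme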
Pf Dd2 growth = blocks growth of Plasmodium falciparum Dd2 parasites. P. falciparum Dd2 growth, SYBR Green, 72 h; hits give low values. activity change, % at 10 µM. 94,000 compounds, 2.3% hits; in the data active = activity change below about -80%
An asterisk follows results filed as active; · = no result given. An excerpt weighted towards active compounds, which were near 5.9% of everything screened.

SMILES | KDM4C inh | T cruzi growth | IDH1 mut inh | Pf Dd2 growth
CCCN(C)C[C@H]1Oc2ncc(C#Cc3ccccc3OC)cc2C(=O)N([C@@H](C)CO)C[C@H]1C | -2 | · | -1 | 78
C[C@@H]1CCCCO[C@H](CN(C)S(=O)(=O)c2ccc(Cl)cc2)[C@@H](C)CN([C@H](C)CO)C(=O)c2cc(NC(=O)CCCCCC(=O)Nc3ccccc3N)ccc2O1 | -1 | · | 0 | -85*
OC[C@@H]1[C@H](c2ccc(-c3ccc(F)cc3)cc2)[C@H](CNC2CCCC2)N1CCC(F)(F)F | -2 | · | · | -89*
COc1cc(CN2C[C@@H]3N[C@H](C2)C3c2ccc(-c3ccncc3)cc2)cc(OC)c1 (stereo not given in full) | 0 | · | · | -81*
C[C@H](CO)N1C[C@H](C)[C@@H](CN(C)Cc2ccccc2)Oc2ccc(NC(=O)Nc3ccc(F)cc3)cc2CC1=O | -1 | 76 | 1 | -88*
Cc1ccc(S(=O)(=O)N(C)C[C@@H]2Oc3ccc(NS(=O)(=O)c4ccc(Cl)cc4)cc3CC(=O)N([C@@H](C)CO)C[C@@H]2C)cc1 | 0 | 42 | 0 | -81*
COc1ccc(C#Cc2ccc3c(c2)[C@@H]2[C@@H](CCN2S(=O)(=O)c2ccccc2F)[C@@H](CO)N3C)cc1 | 48* | 26 | · | -21
CCOc1ccc(C)cc1S(=O)(=O)n1nnc2ccccc21 | · | · | 0 | ·
COc1ccc(CN2C[C@@H](C)[C@H](OC)CN(C)C(=O)c3cc(NC(=O)c4nc5ccccc5s4)ccc3OC[C@H]2C)cc1 | -1 | · | 0 | -86*
CC1CCc2c(sc3nc(SCC(=O)NCC4CCCO4)n(-c4ccccc4)c(=O)c23)C1 (stereo not given) | · | · | 0 | ·
CC1CCC2(CC1)Oc1ccccc1C1CC(c3ccco3)=NN12 (stereo not given) | · | · | 5 | ·
C[C@@H]1CN([C@H](C)CO)C(=O)c2cccc(NC(=O)Nc3cccc4ccccc34)c2O[C@@H]1CN(C)C(=O)Nc1ccc2c(c1)OCO2 | 0 | 80 | · | -83*
O=C(Nc1ccccc1F)N1CCCCN2[C@@H](CO)[C@@H](c3ccc(C#Cc4ccccc4)cc3)[C@@H]2C1 | -2 | -41 | · | -89*
C[C@H](CO)N1C[C@H](C)[C@@H](CN(C)C)Oc2cc(-c3cccc(C#N)c3)ccc2S1(=O)=O | 1 | 53 | 0 | -11
Cn1c(SCC(=O)Nc2sc3c(c2C#N)CCCC3)nnc1-c1ccc(Br)cc1 | · | · | 0 | ·
N#C[C@H]1[C@@H](c2ccc(C#Cc3ccccc3F)cc2)[C@@H](CO)N1C(=O)C1CCCCC1 | -5 | 91 | 0 | -93*
Cc1cc(C)c(OCC(=O)Nc2c[nH]c(=O)[nH]c2=O)cc1C | · | · | 0 | ·
COc1ccc(S(=O)(=O)N(C)C[C@@H]2Oc3c(NC(=O)CCCCCC(=O)Nc4ccccc4N)cccc3C(=O)N([C@H](C)CO)C[C@@H]2C)cc1 | -3 | · | 0 | -85*
CCCNC(=O)N1[C@H](CO)[C@H](c2ccc(-c3ccc(C#N)cc3)cc2)[C@@H]1CNC | -1 | · | · | -84*
C[C@@H]1CN([C@H](C)CO)C(=O)c2cc(NC(=O)CCC(F)(F)F)ccc2O[C@H]1CN(C)C(=O)NC1CCCCC1 | -1 | 24 | 1 | -87*
C[C@@H]1CCCCO[C@@H](CN(C)C(=O)Nc2ccc3c(c2)OCO3)[C@@H](C)CN([C@@H](C)CO)C(=O)c2cc(NC(=O)Nc3ccc(C(F)(F)F)cc3)ccc2O1 | 0 | · | 0 | -92*
C[C@@H]1C[C@H]2OC[C@@]3(C)CCC[C@](C)(C23)[C@@]1(O)CCc1ccoc1 (stereo not given in full) | · | · | 0 | ·
C[C@H](CO)N1C[C@H](C)[C@@H](CN(C)Cc2ccncc2)Oc2cc(C3=CCCC3)ccc2S1(=O)=O | 1 | 87 | 48* | 34
C[C@@H]1CCCCO[C@H](CN(C)Cc2ccc(Cl)c(Cl)c2)[C@@H](C)CN([C@@H](C)CO)C(=O)c2cc(NC(=O)C3CCCCC3)ccc2O1 | -1 | 90 | · | -91*
CO[C@@H]1CN(C)C(=O)c2cc(NC(=O)c3nc4ccccc4s3)ccc2OC[C@@H](C)N(Cc2ccccc2)C[C@H]1C | -1 | · | 0 | -86*
SMILES | KDM4C inh | T cruzi growth | IDH1 mut inh | Pf Dd2 growth
C[C@@H]1CCCCO[C@@H](CN(C)C(=O)Nc2ccc(C(F)(F)F)cc2)[C@@H](C)CN([C@H](C)CO)C(=O)c2cc(NC(=O)Nc3ccc4c(c3)OCO4)ccc2O1 | -1 | · | 2 | -61
CCn1c(SCC(=O)Nc2sc3c(c2C#N)CCCC3)nnc1-c1cccc(Cl)c1 | · | · | 0 | ·
CC(C)CC#Cc1ccc([C@H]2[C@@H](CO)N3C(=O)CN(C(=O)Cc4ccccc4)C[C@H]23)cc1 | 0 | · | · | -85*
O=C(NO)c1ccc(C(=O)N/N=C/c2ccc3ccccc3c2O)cc1 | · | · | 0 | ·
Cc1ccc(S(=O)(=O)Nc2ccc3c(c2)CC(=O)N([C@H](C)CO)C[C@H](C)[C@H](CN(C)Cc2ccc(C(=O)Nc4ccccc4N)cc2)O3)cc1 | 0 | 76 | 0 | -88*
C[C@@H]1CN([C@H](C)CO)C(=O)c2cc(NC(=O)C3CCCCC3)ccc2O[C@@H](C)CCCCO[C@@H]1CN(C)S(=O)(=O)c1ccc(F)cc1 | 1 | 79 | 1 | -82*
Cn1c2ccccc2c2nnc(SCC(=O)c3ccc(Cl)cc3)nc21 | · | · | 0 | ·
COc1cccc(NC(=O)Nc2ccc3c(c2)C(=O)N(C)C[C@@H](OC)[C@H](C)CN[C@@H](C)CO3)c1 | -2 | 26 | 0 | -87*
O=C(c1ccc2c(c1)OCO2)N1CCCCN2[C@H](C1)[C@@H](c1ccc(-c3ccccc3)cc1)[C@@H]2CO | 0 | 88 | · | 3
CCC(=O)N1[C@H](CO)[C@H](c2ccc(C3=CCCCC3)cc2)[C@H]1CNC1CCCC1 | -3 | · | · | -90*
COCC(=O)N1CCC2(CC1)CN(Cc1ccccc1F)[C@H](CO)c1[nH]c3cc(OC)ccc3c12 | 0 | · | · | -89*
COc1ccc2c3c([nH]c2c1)[C@@H](CO)N(C(=O)Nc1cccc(F)c1)CC31CN(CC2CCOCC2)C1 | -2 | · | · | -93*
COc1ccc2c3c(n(C)c2c1)[C@H](CO)N(Cc1ccccc1OC)CC31CCN(CC2CC2)CC1 | · | · | · | -66
CNC[C@@H]1Oc2cc(C#Cc3ccncc3)ccc2S(=O)(=O)N([C@@H](C)CO)C[C@@H]1C | 5 | · | 10 | -32
C[C@H]1CN([C@@H](C)CO)C(=O)Cc2cc(NC(=O)C3CCCCC3)ccc2O[C@H]1CN(C)Cc1ccncc1 | 1 | 21 | 2 | -8
C[C@H](CO)N1C[C@H](C)[C@H](CN(C)Cc2ccncc2)Oc2c(NC(=O)c3ccncc3)cccc2C1=O | 0 | 50 | -1 | 7
COc1ccc(CN(C)C[C@@H]2OCCCC[C@H](C)Oc3ccc(NC(=O)Nc4cccc5ccccc45)cc3C(=O)N([C@H](C)CO)C[C@H]2C)cc1 | · | 106 | · | -90*
COc1ccc(OC)c(S(=O)(=O)N2CCC(C(=O)Nc3cccc(C(C)=O)c3)CC2)c1 | · | · | 0 | ·
O=C(N=NC=C1C=CN(O)C=C1)c1ccccn1 | · | · | 0 | ·

Compound activity deposited in PubChem BioAssay by Broad Institute.
